This note sets out measurements from ChEMBL document CHEMBL1157729, “Structure-activity relationship and mechanism of action studies of manzamine analogues for the control of neuroinflammation and cerebral infections” (J Med Chem, 2010).

Usually inhibition in vivo stands for the change of the read-out against control, counted positive when it falls. The term IC50 denotes the concentration that inhibits the measured activity by half. A higher IC50 goes with lower potency. As a reminder, the MIC is the least concentration at which growth counts as inhibited.

Converted amounts (≈) assume the structure as drawn.

The subject of series [1] is Plasmodium berghei. Put plainly: Antiplasmodial activity against Plasmodium berghei NK65 infected in Swiss Webster mice (Mus musculus) at 1.1 mg/kg, po. Type of series: functional. The gist of the method:
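Male Swiss Webster mice (18-20 g), at least 5 per group, inoculated i.p. with 2×10^7 P. berghei NK-65 parasitized red cells from a donor mouse. Oral dosing (100 μl, in SSV or dilute HCl) from day one after infection, three-day modified Peters suppressive schedule. Giemsa-stained tail blood smears from day 5 through day 28. Inhibition is % parasitemia drop on day 5 versus untreated controls. Cure means no parasitemia through day 28.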

Series [2] has as its system Plasmodium berghei. Kind of series: Antiplasmodial activity against Plasmodium berghei NK65 infected in Swiss Webster mice (Mus musculus) assessed as parasitaemia cure at 10 mg/kg, perorally administered 1 day after infection for 3 days measured after 28 days post infection. It counts as functional. The conditions noted are these: route oral. The gist of the method: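 Male Swiss Webster mice (18-20 g), at least 5 per group, inoculated i.p. with 2×10^7 P. berghei NK-65-parasitized red cells from a donor mouse. Oral dosing (100 μl, in SSV or 0.01 M HCl dilutions) from day one post-infection on a 3-day schedule (modified Peters test). Giemsa-stained tail-blood smears read from day 5 to day 28. Cure means no parasitemia through day 28.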

The subject of series [3] is Plasmodium berghei. Kind of series: Antiplasmodial activity against Plasmodium berghei NK65 infected in Swiss Webster mice (Mus musculus) assessed as average parasitaemia at 3.3 mg/kg, perorally administered 1 day after infection for 3 days measured after 28 days post infection. It counts as functional. The conditions noted are these: route oral. The gist of the method:
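Male Swiss Webster mice (18-20 g, ≥5/group) inoculated i.p. with 2×10^7 P. berghei NK-65 parasitized RBC; oral dosing (100 μl, SSV or dilute HCl vehicle) once daily for 3 days from day 1; Giemsa-stained tail blood smears days 5–28; inhibition is % decrease versus untreated controls on day 5.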

The test system of the next series is Cryptococcus neoformans. Put plainly: Antifungal activity against Cryptococcus neoformans ATCC 90113. It counts as functional, organism-based. In short, it runs like this: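 Broth microdilution per modified CLSI method; samples serially diluted in 20% DMSO/saline, tested in duplicate; inocula set by OD630 of suspensions in incubation broth; growth read at 630 nm before and after incubation; amphotericin B drug control.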

Series [4] concerns Plasmodium berghei. Put plainly: Antiplasmodial activity against Plasmodium berghei NK65 infected in Swiss Webster mice (Mus musculus) assessed as survivability at 5 mg/kg, perorally administered 1 day after infection for 3 days measured after 28 days post infection. Type of series: functional. The conditions noted are these: route oral.
For series [5], the system named is Mycobacterium tuberculosis. Put plainly: Antimycobacterial activity against Mycobacterium tuberculosis. Type of series: functional.
Series [6] deals with Plasmodium berghei. Put plainly: Antiplasmodial activity against Plasmodium berghei NK65 infected in Swiss Webster mice (Mus musculus) assessed as average parasitaemia at 50 mg/kg, perorally administered 1 day after infection measured after 28 days post infection. Type of series: functional. The conditions noted are these: route oral. In short, it runs like this:
(§1)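 Male Swiss Webster mice (18-20 g, ≥5/group) inoculated i.p. with 2×10^7 P. berghei NK-65 parasitized RBC, given a single oral dose (100 μl, SSV or dilute HCl vehicle); parasitemia by Giemsa-stained tail blood smears days 5–28; activity as % decrease versus untreated controls on day 5.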

Series [7] deals with Plasmodium berghei. Kind of series: Antiplasmodial activity against Plasmodium berghei NK65 infected in Swiss Webster mice (Mus musculus) assessed as average parasitaemia at 200 mg/kg, perorally administered 1 day after infection measured after 10 days post infection. It counts as functional. The conditions noted are these: Plasmodium berghei, NK65, route oral. The gist of the method:
as §1

Series [8] has as its system Plasmodium berghei. Put plainly: Antiplasmodial activity against Plasmodium berghei NK65 infected in Swiss Webster mice (Mus musculus) assessed as average parasitaemia at 50 mg/kg, perorally administered 1 day after infection measured after 21 days post infection. The conditions noted are these: route oral. Type of series: functional. The gist of the method:
as §1

The subject of series [9] is Plasmodium berghei. Put plainly: Antiplasmodial activity against Plasmodium berghei NK65 infected in Swiss Webster mice (Mus musculus) assessed as inhibition of parasitaemia at 50 mg/kg, perorally administered 1 day after infection measured after 5 days post infection. It counts as functional. The conditions noted are these: route oral. The gist of the method:
as §1

For series [10], the system named is Plasmodium berghei. Kind of series: Antiplasmodial activity against Plasmodium berghei NK65 infected in Swiss Webster mice (Mus musculus) assessed as average parasitaemia at 200 mg/kg, perorally administered 1 day after infection measured after 7 days post infection. The conditions noted are these: route oral. Type of series: functional.
Series [11] has as its system Plasmodium berghei. Put plainly: Antiplasmodial activity against Plasmodium berghei NK65 infected in Swiss Webster mice (Mus musculus) assessed as average parasitaemia at 100 mg/kg, perorally administered 1 day after infection measured after 14 days post infection. It counts as functional. The conditions noted are these: route oral. The gist of the method: as §1
The subject of series [12] is Mus musculus. Put plainly: Toxicity in Plasmodium berghei NK65 infected Swiss Webster mice (Mus musculus) assessed as weight loss at 300 mg/kg, perorally. It counts as organism-based. Set-up: dose 300 mg/kg, route oral. The conditions noted are these: in vivo, po. The gist of the method: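 P. berghei NK-65 infection in male Swiss Webster mice (18-20 g; 2×10^7 parasitized erythrocytes i.p.; ≥5 per group). A single oral dose of 100 μl, diluted in SSV or 0.01 M HCl, then observation for toxicity signs and body weight. Parasitemia read from Giemsa-stained tail smears from day 5 through day 28. Mice free of parasitemia through day 28 counted as cured.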

The subject of series [13] is Plasmodium berghei. Put plainly: Antiplasmodial activity against Plasmodium berghei NK65 infected in Swiss Webster mice (Mus musculus) assessed as average parasitaemia at 100 mg/kg, perorally administered 1 day after infection measured after 5 days post infection. It counts as functional. The conditions noted are these: route oral. The gist of the method: as §1
For series [14], the species on record is Mus musculus. Put plainly: Toxicity in Plasmodium berghei NK65 infected Swiss Webster mice (Mus musculus) assessed as weight loss after 5 days post infection. It counts as organism-based. The conditions noted are these: in vivo, 120 h.
Series [15] relates to Plasmodium berghei. Kind of series: Antiplasmodial activity against Plasmodium berghei NK65 infected in Swiss Webster mice (Mus musculus) assessed as parasitaemia cure at 200 mg/kg, perorally administered 1 day after infection measured after 28 days post infection. Type of series: functional. The conditions noted are these: Plasmodium berghei, NK65, route oral. In short, it runs like this:
(§2)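 Male Swiss Webster mice (18-20 g), at least 5 per group, were inoculated ip with 2×10^7 P. berghei NK-65-parasitized red cells from a donor mouse and given a single oral dose (100 μl). Stock was made in SSV or 0.1 M HCl and diluted in SSV or 0.01 M HCl. Parasitemia was read from Giemsa-stained tail blood smears from day 5 to day 28. Cure meant no parasitemia through day 28.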

In series [16] the test system is Plasmodium berghei. Put plainly: Antiplasmodial activity against Plasmodium berghei NK65 infected in Swiss Webster mice (Mus musculus) assessed as average parasitaemia at 1.1 mg/kg, perorally administered 1 day after infection for 3 days measured after 21 days post infection. It counts as functional. The conditions noted are these: route oral.
Series [17] deals with Plasmodium berghei. Kind of series: Antiplasmodial activity against Plasmodium berghei NK65 infected in Swiss Webster mice (Mus musculus) assessed as average parasitaemia at 200 mg/kg, perorally administered 1 day after infection measured after 21 days post infection. It counts as functional. The conditions noted are these: Plasmodium berghei, NK65, route oral. In short, it runs like this:
as §2

`O[C@]12C=C(c3nccc4c3[nH]c3ccccc34)[C@@H]3CCN(CCCC/C=C\CC1)C[C@@]31C[C@@H]3/C=C\CCCCN3[C@H]12` [MANZAMINE A]: the inhibition in vivo at 1.1 mg/kg is 26.5% in the series on Plasmodium berghei [1] and 39.6% with Plasmodium berghei [16]. In the series with Plasmodium berghei [2], the inhibition in vivo at 10 mg/kg was 75%. In the series with Plasmodium berghei [3], the inhibition in vivo at 3.3 mg/kg was 53.9%. The compound also displayed a 50% inhibitory concentration (IC50) in the series on Cryptococcus neoformans of 1 µg/mL (≈ 1.82 µM). For the same compound, in the series on Plasmodium berghei [4], the inhibition in vivo at 5 mg/kg worked out at 100%. In series [5], this compound returned an MIC of 1.56 µg/mL (≈ 2.84 µM). Besides, the results for the inhibition in vivo at 50 mg/kg in the series on Plasmodium berghei [6], with Plasmodium berghei [8] and in the series on Plasmodium berghei [9] were 6.25%, 5.2% and 100%, respectively. The inhibition in vivo at 200 mg/kg with Plasmodium berghei [7] is 0%; in the series with Plasmodium berghei [10] it was 0%; in the series on Plasmodium berghei [15] it was 100%; in the series on Plasmodium berghei [17], 0%. Further, the inhibition in vivo at 100 mg/kg in the series on Plasmodium berghei [11] and with Plasmodium berghei [13] was 0% each time. Moreover, the Activity result in the series with Mus musculus [12] and in the series listed under Mus musculus [14] was “Non-toxic” each time.
